Compound activity from PubChem.
Yeast growth inh – chemicals that inhibit yeast BB579 growth in restrictive medium (lifespan-shortening candidates); S. cerevisiae BB579 growth, OD615, 48 h; inhibition, % at 10 µM; 0.51% of 140,000 active; AID 804;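 active = inhibition above a set limit, 3 SD over the mean compound inhibition, cut at about 44% in these data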
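Assay system: S. cerevisiae DeaD strain BB579 yeast. Medium: CSMM-D restrictive synthetic medium containing dextrose (glucose). Times: 4 h cell preincubation, 48 h compound exposure, 30 °C humidified. Signal: OD615 turbidity measurement. Benchmarks: positive control amphotericin B 10 µg/mL.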
Efa HMGR inh – E. faecalis class II HMG-CoA reductase inhibition; purified E. faecalis HMGR, NADPH absorbance 340 nm kinetic; inhibition, % at 10 µM; 0.41% of 190,000 active; AID 1066;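 active = inhibition above a set limit, the median over all tested compounds plus 3 SD, cut at about 9.5% in these data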;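 note: enzyme runs in reverse so mevalonate oxidation gives rising NADPH absorbance; 0% = complete reaction with DMSO and 100% = background rate lacking mevalonate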
Arbovirus anti – blocks arbovirus infection. 0.37% of 200,000 active. AID 1251. inhibition, % at 10 µM. arbovirus infection cell-based antiviral screen; in the data active = inhibition above about 30%
Yeast life ext – yeast lifespan extension | S. cerevisiae growth with nicotinamide, OD615; deaD strain in restrictive glucose medium | inhibition of the nicotinamide effect, % at 10 µM | 0.68% of 130,000 active | AID 775;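 active = inhibition above a set limit, placed 3 SD over the median of all compounds, cut at about 26% in these data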;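 note: 0% = nicotinamide-treated wells and 100% = cells grown without nicotinamide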
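Assay system: engineered S. cerevisiae DeaD replicative-lifespan strain, galactose-grown log-phase cells; Buffer or medium: CSMM-D glucose medium, restrictive; Probe or stimulus: nicotinamide 1.5 mM; Compound: single dose 10 µM compound, 0.25% DMSO; Schedule: 4 h preincubation then 48 h treatment at 30 °C; Technique: OD615 measurement.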
Rad51 HR inh – blocks human Rad51 in homologous recombination; Q06609; hRad51 DNA strand exchange, fluorescence dequenching; inhibition, % at 10 µM; 0.085% of 200,000 active; AID 1385;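 active = inhibition above 40% at the single screening dose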;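 note: 0% = DMSO control wells and 100% = blanks with heterologous ssDNA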
Target sequence (Q06609 whole entry, looked up): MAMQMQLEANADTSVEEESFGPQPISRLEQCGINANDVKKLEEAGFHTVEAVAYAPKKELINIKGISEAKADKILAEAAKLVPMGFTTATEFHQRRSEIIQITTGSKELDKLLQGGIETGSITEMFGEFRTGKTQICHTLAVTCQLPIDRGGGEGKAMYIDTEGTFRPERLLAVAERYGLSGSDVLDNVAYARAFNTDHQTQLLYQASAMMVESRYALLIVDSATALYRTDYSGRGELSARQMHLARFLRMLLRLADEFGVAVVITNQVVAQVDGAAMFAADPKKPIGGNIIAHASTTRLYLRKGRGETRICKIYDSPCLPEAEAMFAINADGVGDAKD
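System: hRad51 filaments on single-stranded DNA; reagent: Fluorescein- and BHQ1-tagged 47-mer duplex; compound dosing: one concentration, 10 µM final; timing: filaments 15 min 37 °C, then compound 30 min; measured by: fluorescein emission 520 nm, excitation 485 nm; benchmarks: per-plate controls and blanks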
Measles CPE – protection of cells from measles virus; Measles virus-infected cells, CPE protection, absorbance; protection (pct of control), % at 4 µM; 1.5% of 140,000 active; AID 841; in the data active = protection mostly above about 24%, no sharp cut-off; inactive = mostly below about 26%
* = called active by the depositor; . = not tested or not shown. Rows were chosen to be rich in hits. Some 2.4% of all compounds tested hit in one or more screens of this group.

SMILES	Yeast growth inh	Efa HMGR inh	Arbovirus anti	Yeast life ext	Rad51 HR inh	Measles CPE
COc1ccc(C2NC(c3ccc(OC)cc3OC)C(C)C(=O)C2C)c(OC)c1 (configuration not stated)	.	5.0	3.6	.	6.4	.
Fc1ccc(-c2csc3[n+]2CCS3)cc1	-9.3	16.7*	2.4	.	-3.1	9.6
O=C(CN1N=C(c2ccc(Cl)cc2)CCC1=O)NCc1cccnc1	-56.4	-2.0	-7.5	2.0	.	17.5
COc1cc(CNCCN2CCOCC2)ccc1OCc1ccc(Cl)cc1Cl	2.6	1.9	-24.5	-20.0	5.7	4.6
O=C(c1ccco1)N(CCO)Cc1cc2cc3c(cc2[nH]c1=O)OCO3	.	0.1	-2.3	.	-7.6	.
Cc1cc(Cl)ccc1Oc1nccc(N(C)C)c1C#N	1.5	-17.3	2.7	-13.1	-7.0	76.2*
O=C(c1cc(-c2ccco2)on1)N1CCc2ccccc2C1	-29.9	-2.8	2.7	-6.9	-0.5	69.0*
CN(C)CCCNCCCNC(=O)c1ccncc1	15.7	-1.6	-3.1	-2.3	-5.0	0.8
O=C(NNS(=O)(=O)c1ccc2ccccc2c1)NC1CCCCC1	-45.5	0.8	-2.1	1.0	9.5	51.9*
O=C(Nc1ccc(Br)cn1)c1cccc2c1-c1ccccc1C2=O	.	0.5	-11.9	.	3.8	.
CCOc1ccc(S(=O)(=O)Nc2cc(C)ccn2)c2ccccc12	-64.8	0.7	6.3	-6.2	2.2	47.2*
O=C(CC1C(=O)NCCN1Cc1c(F)cccc1Cl)NCCCn1cccn1 (configuration not stated)	.	.	.	.	3.9	.
CCOC(=O)/C(=C\c1cn(C)c2ccccc12)[N+](=O)[O-]	-15.4	-0.8	-7.9	43.8*	.	26.9
Cc1cc(=O)oc2cc(OCC(=O)Nc3ccc(S(=O)(=O)N(C)C)cc3)ccc12	.	.	.	.	-0.8	.
COC(=O)CSC1=NS(=O)(=O)c2ccccc21	-59.1	1.2	-3.1	-1.6	3.1	1.8
COc1ccc(OC)c(NS(=O)(=O)c2ccc(Cl)nc2)c1	8.1	-6.5	3.6	2.3	13.4	31.5*
Cc1noc(C)c1C(=O)OCC(=O)Nc1cc(Cl)ccc1Oc1ccccc1	-65.5	-0.1	47.3*	-0.8	0.8	2.0
COc1ccc(/C=N/Nc2ccccc2)cc1Cn1nc(C)c([N+](=O)[O-])c1C	-65.9	3.0	-35.6	-0.7	-13.3	21.6
O=C(CN1CCN(Cc2cccc(Cl)c2)C1=O)NCc1ccccn1	1.8	-3.0	6.7	-9.5	-8.5	34.2*
O=C(CS(=O)(=O)c1ccccc1)NCc1ccco1	.	0.3	-3.7	.	1.8	.
O=C(/C=C/c1ccccc1)c1cc(Br)ccc(=O)c1O	88.0*	0.1	-5.5	-17.3	1.2	6.8
COc1cc(C(=O)NCc2nnc(SCC(=O)N3CCc4ccccc43)o2)cc(OC)c1OC	-5.9	0.5	1.1	-2.4	.	6.4
CCN1C(=O)/C(=C/N(C(C)=O)c2ccccc2)N(c2ccccc2)C1=S	-17.1	-5.2	-44.5	35.2*	-1.7	2.4
O=C(O)c1ccccc1O	-15.9	-1.4	2.6	5.4	-4.3	42.7*
Cc1cccc(C)c1Nc1nnc(SC/C(O)=C(\C#N)c2nc3ccccc3[nH]2)s1	-18.3	-7.9	30.2*	0.5	-56.7	3.7
SMILES	Yeast growth inh	Efa HMGR inh	Arbovirus anti	Yeast life ext	Rad51 HR inh	Measles CPE
O=c1c2ccccc2nc(/C=C/c2c[nH]c3ccccc23)n1-c1ccc([N+](=O)[O-])cc1	0.1	-9.6	-17.0	-1.7	11.6	32.1*
O=C(COc1ccc(S(=O)(=O)N2CCCC2)cc1)Nc1ccc2c(c1)OCCO2	.	-4.2	1.0	.	-2.2	.
CC1CCN(c2cc(C#N)c(C#N)cc2[N+](=O)[O-])CC1	-30.9	3.0	-6.9	-6.0	7.2	4.3
O=C(Nc1cccc2ccccc12)c1cc2c(cc1Br)OCO2	.	.	.	.	5.9	.
S=C(NCCCN1CCOCC1)Nc1ccc(Cl)c(Cl)c1	-14.9	-0.5	-0.5	-0.6	.	9.9
COc1cc(O)c(C(C)=O)c(CC(=O)O)c1	.	.	.	.	6.1	.
COc1ccc(CCN(CC(=O)NC2CCCC2)C(=O)CCC(=O)Nc2cc(C)on2)cc1OC	-32.0	-6.6	2.8	-9.9	.	22.4*
COC(=O)c1ccc(C(c2c(N)n(CC(C)C)c(=O)[nH]c2=O)N2CCN(c3ccccc3)CC2)cc1 (configuration not stated)	-26.9	0.2	-3.4	-3.2	2.8	1.7
O=C(O)c1ccc(CSc2nnnn2C2CCCCC2)cc1	-2.9	-2.8	10.1	0.0	0.7	30.0*
CC1Cc2ccccc2N1CC(=O)NCc1ccc2c(c1)OCO2 (configuration not stated)	-15.6	-6.2	5.0	-2.4	-1.6	20.1
CCc1ccc(NC(=O)CSCc2ccc(C(=O)O)cc2)cc1	.	20.9*	0.9	.	.	.
Cc1ccc(CNC(=O)CSCc2ccc(F)cc2)cc1	.	-1.7	1.7	.	46.1*	.
COc1cccc(C2=CC(c3ccc(N(C)C)cc3)n3ncnc3N2)c1 (configuration not stated)	-45.1	-1.3	45.7*	-8.1	-7.9	3.8
COC(=O)c1ccc(CSc2nnc(-c3c[nH]c4ccccc34)n2-c2ccccc2)cc1	-25.2	-12.1	4.3	-2.2	36.2	53.8*
Cc1sc2nc(CSCC(=O)N(CCC#N)c3ccccc3)[nH]c(=O)c2c1C	.	0.6	17.6	.	-14.8	.
C/C(=N/N1CCN(c2ccccn2)CC1)c1cccc([N+](=O)[O-])c1	-18.7	-2.8	-2.8	7.2	-1.2	2.9
Cc1ccc(-c2ccc(=O)n(CC(=O)NCc3ccc(F)cc3)n2)cc1	.	-3.9	-1.4	.	50.3*	.
Cc1ccc(S(=O)(=O)/N=C2/NC(=O)/C(=C/c3ccc(Br)o3)S2)cc1	-30.2	1.3	7.6	3.0	-4.0	24.6*
O=C(Nc1cccc(Cl)c1)c1ccc2c(=O)n3c(nc2c1)CCCCC3	-39.3	-1.2	-15.6	59.2*	.	0.2
Cc1ccc(-c2csc(NC(=O)c3ccc4c(=O)n5c(nc4c3)CCCCC5)n2)cc1	-24.0	-4.4	11.1	5.8	3.7	55.9*
O=C(O)c1cccc(NS(=O)(=O)c2ccc(Cl)c(C(=O)O)c2)c1	-23.6	-0.5	12.9	-0.7	-10.2	12.4
Cc1nc2ccccc2c(=O)n1NC(=O)c1ccc([N+](=O)[O-])cc1	.	3.1	8.4	.	5.2	.
Cc1ccc(C(=O)O/N=C2\CC3CCC2(C)C3(C)C)cc1 (configuration not stated)	-39.7	0.2	-1.2	.	-8.0	6.3
CC1CC(C)(C)CC2(C1)NC(=O)N(CC(=O)NCCc1c[nH]c3ccccc13)C2=O (configuration not stated)	-39.9	-3.7	31.7*	-1.8	-12.9	5.6
Cc1ccccc1/C=C/c1nc2ccccc2c(=O)n1CCc1ccccc1	-25.2	-7.0	2.0	7.8	3.1	1.2
O=C(Nc1ccc(N2CCCCC2)c(Cl)c1)c1cccnc1	-16.7	-2.2	3.8	-22.3	-0.2	60.9*
